ChEMBL document CHEMBL1255259, “Phosphorothioate-modified oligodeoxynucleotides inhibit human cytomegalovirus replication by blocking virus entry” (Antimicrob Agents Chemother, 2008)
Activity calls are given as the source filed them. The rule behind the calls is not given here.

Columns and labels:
[1] = Cytotoxicity against HELF assessed as cell viability after 6 days by MTT assay; assay type: cell-based; conditions: human, HELF cells
In short: (§1)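 HELF exposed to rising ODN concentrations (up to 10 μM) for 6 days; viable cells measured by MTT. CC50 taken as concentration that cuts viability to 50%.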

Human alphaherpesvirus 1 [2] = experiment: Antimicrobial activity against Human herpesvirus 1 infected in compound pretreated HELF assessed as inhibition of viral replication at 0.1 uM; assay type: functional, organism-based
In short: (§2)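 HELF pretreated with ODN (0.1 or 1 μM) 1 h before infection with a clinical HSV-1 isolate at MOI 0.1; ODN kept in medium after 2 h adsorption. Harvest at 48 h p.i., sonication, plaque titration on Vero cells. Means ± SD of three independent experiments.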

Human alphaherpesvirus 1 [3] = experiment: Antimicrobial activity against Human herpesvirus 1 infected in compound pretreated HELF assessed as inhibition of viral replication at 1 uM; assay type: functional, organism-based; in short: as §2
unidentified adenovirus = experiment: Antimicrobial activity against unidentified adenovirus infected in compound pretreated HELF assessed as inhibition of viral replication; assay type: functional, organism-based
In short: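 HELF pretreated 1 h with ODN (0.1 or 1 μM), infected with an adenovirus clinical isolate (MOI 1); ODN kept after 2 h adsorption. Harvest at 4 days p.i., sonication, plaque titration on HELF. Means ± SD, three experiments.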

[4] = test system: Vesicular stomatitis Indiana virus; experiment: Antimicrobial activity against Vesicular stomatitis Indiana virus infected in compound pretreated HELF assessed as inhibition of viral replication; assay type: functional, organism-based
In short: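 HELFs exposed to ODN (0.1 or 1 μM) for 1 h, then infected with VSV serotype Indiana at MOI 1 (2 h adsorption, 37°C). ODN kept in the medium until 48 h p.i. Cells and supernatants were pooled, sonicated and titrated by plaque assay on HELFs. Data are means ± standard deviations of three independent experiments, duplicate wells.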

Human betaherpesvirus 5 [5] = experiment: Antimicrobial activity against Human cytomegalovirus AD169 infected in HELF assessed as inhibition of viral replication at 0.1 uM measured after 6 days post-infection; assay type: functional, organism-based
Human betaherpesvirus 5 [6] = experiment: Antimicrobial activity against Human cytomegalovirus AD169 infected in HELF assessed as inhibition of viral replication at 1 uM measured after 6 days post-infection; assay type: functional, organism-based
Human betaherpesvirus 5 [7] = experiment: Antimicrobial activity against Human cytomegalovirus TB40 expressing EGPF tagged UL32 infected in HELF assessed as inhibition of inhibition of viral adsorption at 0.1 uM after 2 hrs by fluorescence microscopy; assay type: functional, organism-based
In short: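 Prechilled HELF on coverslips exposed to ODN (0.1 μM) or heparin (30 μg/ml) 1 h at 4°C, then infected with HCMV TB40 UL32-EGFP (MOI 20) 2 h at 4°C to permit attachment only. Washed in ice-cold PBS, fixed in 4% formaldehyde, propidium iodide counterstain; green virions imaged by confocal fluorescence microscopy. Done twice.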

Human betaherpesvirus 5 [8] = experiment: Antimicrobial activity against 0.1 uM compound pretreated Human cytomegalovirus AD169 infected in HELF assessed as reduction in viral titer at 4 degC; assay type: functional, organism-based
In short: (§3)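 HCMV AD169 (10^4 PFU) incubated with ODN at 0.1 μM at 4 or 37°C for various times; samples then diluted to bring ODN below an antivirally active level; residual infectivity titrated by plaque assay on HELF. Means ± SD of three independent experiments.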

Human betaherpesvirus 5 [9] = experiment: Antimicrobial activity against 0.1 uM compound pretreated Human cytomegalovirus AD169 infected in HELF assessed as reduction in viral titer 37 degC; assay type: functional, organism-based; in short: as §3
Human betaherpesvirus 5 [10] = experiment: Antimicrobial activity against Human cytomegalovirus AD169 infected in 0.1 uM compound pretreated HELF assessed as inhibition of viral replication measured after 6 days post-infection; assay type: functional, organism-based
In short: (§4)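 HELF pretreated with ODN 1 h before infection with HCMV AD169 (MOI 1); ODN kept in medium after 2 h adsorption at 37°C. At 6 days p.i., cells plus supernatants sonicated and titrated by plaque assay on HELF; plaques counted microscopically, expressed as PFU/ml (log10) or % of control. IC50/IC90 by linear regression; duplicate wells, three independent experiments, means ± SD.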

Human betaherpesvirus 5 [11] = experiment: Antimicrobial activity against Human cytomegalovirus AD169 infected in 1 uM compound pretreated HELF assessed as inhibition of viral replication measured after 6 days post-infection; assay type: functional, organism-based; in short: as §4
Human betaherpesvirus 5 [12] = experiment: Antimicrobial activity against Human cytomegalovirus AD169 infected in compound pretreated HELF assessed as inhibition of viral replication measured after 6 days post-infection; assay type: functional, organism-based; conditions: Human betaherpesvirus 5, AD169, HELF; in short: as §4
[13] = Cytotoxicity against HELF assessed as cell viability by MTT assay after 6 days at <=10 uM; assay type: cell-based; conditions: human, 144 h; in short: as §1
Human betaherpesvirus 5 [14] = experiment: Antimicrobial activity against Human cytomegalovirus AD169 infected in compound pretreated HELF measured as immediate early 1 mRNA level by RT-PCR; assay type: functional, organism-based
Human betaherpesvirus 5 [15] = experiment: Antimicrobial activity against Human cytomegalovirus AD169 infected in compound pretreated HELF measured as immediate early 2 mRNA level by RT-PCR; assay type: functional, organism-based

Structure (SMILES)	CC50 at 144 h [1]	inhibition (Human alphaherpesvirus 1 [2])	inhibition (Human alphaherpesvirus 1 [3])	inhibition (unidentified adenovirus)	inhibition [4]	inhibition (Human betaherpesvirus 5 [5])	inhibition (Human betaherpesvirus 5 [6])	inhibition (Human betaherpesvirus 5 [7])	inhibition (Human betaherpesvirus 5 [8])	inhibition (Human betaherpesvirus 5 [9])	inhibition (Human betaherpesvirus 5 [10])	inhibition (Human betaherpesvirus 5 [11])	IC50 (Human betaherpesvirus 5 [12])	IC90 (Human betaherpesvirus 5 [12])	Activity [13]	inhibition (Human betaherpesvirus 5 [14])	inhibition (Human betaherpesvirus 5 [15])
Cc1cn([C@H]2C[C@H](OP(O)(O)=S)[C@@H](COP(O)(=S)O[C@H]3C[C@H](n4cc(C)c(=O)[nH]c4=O)O[C@@H]3COP(O)(=S)O[C@H]3[C@@H](O)[C@H](n4cnc5c(=O)[nH]c(N)nc54)O[C@@H]3COP(O)(=S)O[C@H]3[C@@H](O)[C@H](n4ccc(N)nc4=O)O[C@@H]3COP(O)(=S)O[C@H]3C[C@H](n4cc(C)c(=O)[nH]c4=O)O[C@@H]3COP(O)(=S)O[C@H]3[C@@H](O)[C@H](n4cnc5c(=O)[nH]c(N)nc54)O[C@@H]3COP(O)(=S)O[C@H]3C[C@H](n4cc(C)c(=O)[nH]c4=O)O[C@@H]3COP(O)(=S)O[C@H]3C[C@H](n4cc(C)c(=O)[nH]c4=O)O[C@@H]3COP(O)(=S)O[C@H]3C[C@H](n4cc(C)c(=O)[nH]c4=O)O[C@@H]3COP(O)(=S)O[C@H]3C[C@H](n4cc(C)c(=O)[nH]c4=O)O[C@@H]3COP(O)(=S)O[C@H]3[C@@H](O)[C@H](n4cnc5c(=O)[nH]c(N)nc54)O[C@@H]3COP(O)(=S)O[C@H]3[C@@H](O)[C@H](n4ccc(N)nc4=O)O[C@@H]3COP(O)(=S)O[C@H]3C[C@H](n4cc(C)c(=O)[nH]c4=O)O[C@@H]3COP(O)(=S)O[C@H]3[C@@H](O)[C@H](n4cnc5c(=O)[nH]c(N)nc54)O[C@@H]3COP(O)(=S)O[C@H]3C[C@H](n4cc(C)c(=O)[nH]c4=O)O[C@@H]3COP(O)(=S)O[C@H]3C[C@H](n4cc(C)c(=O)[nH]c4=O)O[C@@H]3COP(O)(=S)O[C@H]3[C@@H](O)[C@H](n4cnc5c(=O)[nH]c(N)nc54)O[C@@H]3COP(O)(=S)O[C@H]3[C@@H](O)[C@H](n4ccc(N)nc4=O)O[C@@H]3COP(O)(=S)O[C@H]3C[C@H](n4cc(C)c(=O)[nH]c4=O)O[C@@H]3COP(O)(=S)O[C@H]3[C@@H](O)[C@H](n4cnc5c(=O)[nH]c(N)nc54)O[C@@H]3COP(O)(=S)O[C@H]3[C@@H](O)[C@H](n4ccc(N)nc4=O)O[C@@H]3COP(O)(=S)O[C@H]3C[C@H](n4cc(C)c(=O)[nH]c4=O)O[C@@H]3CO)O2)c(=O)[nH]c1=O (stereo partly specified)	> 10000 nM	inactive	inactive	inactive	inactive	inactive	inactive	inactive	inactive	inactive	Active	Active	200 nM	4000 nM	Non-toxic		
Cc1cn([C@H]2C[C@H](OP(O)(O)=S)[C@@H](COP(O)(=S)O[C@H]3C[C@H](n4cc(C)c(=O)[nH]c4=O)O[C@@H]3COP(O)(=S)O[C@H]3C[C@H](n4cc(C)c(=O)[nH]c4=O)O[C@@H]3COP(O)(=S)O[C@H]3C[C@H](n4cc(C)c(=O)[nH]c4=O)O[C@@H]3COP(O)(=S)O[C@H]3[C@@H](O)[C@H](n4cnc5c(=O)[nH]c(N)nc54)O[C@@H]3COP(O)(=S)O[C@H]3[C@@H](O)[C@H](n4ccc(N)nc4=O)O[C@@H]3COP(O)(=S)O[C@H]3C[C@H](n4cc(C)c(=O)[nH]c4=O)O[C@@H]3COP(O)(=S)O[C@H]3[C@@H](O)[C@H](n4cnc5c(=O)[nH]c(N)nc54)O[C@@H]3COP(O)(=S)O[C@H]3[C@@H](O)[C@H](n4cnc5c(=O)[nH]c(N)nc54)O[C@@H]3COP(O)(=S)O[C@H]3[C@@H](O)[C@H](n4ccc(N)nc4=O)O[C@@H]3COP(O)(=S)O[C@H]3C[C@H](n4cc(C)c(=O)[nH]c4=O)O[C@@H]3COP(O)(=S)O[C@H]3C[C@H](n4cc(C)c(=O)[nH]c4=O)O[C@@H]3COP(O)(=S)O[C@H]3C[C@H](n4cc(C)c(=O)[nH]c4=O)O[C@@H]3COP(O)(=S)O[C@H]3C[C@H](n4cc(C)c(=O)[nH]c4=O)O[C@@H]3COP(O)(=S)O[C@H]3C[C@H](n4cc(C)c(=O)[nH]c4=O)O[C@@H]3COP(O)(=S)O[C@H]3[C@@H](O)[C@H](n4cnc5c(=O)[nH]c(N)nc54)O[C@@H]3COP(O)(=S)O[C@H]3[C@@H](O)[C@H](n4ccc(N)nc4=O)O[C@@H]3COP(O)(=S)O[C@H]3C[C@H](n4cc(C)c(=O)[nH]c4=O)O[C@@H]3COP(O)(=S)O[C@H]3[C@@H](O)[C@H](n4cnc5c(=O)[nH]c(N)nc54)O[C@@H]3COP(O)(=S)O[C@H]3[C@@H](O)[C@H](n4ccc(N)nc4=O)O[C@@H]3COP(O)(=S)O[C@H]3C[C@H](n4cc(C)c(=O)[nH]c4=O)O[C@@H]3CO)O2)c(=O)[nH]c1=O (stereo partly specified)	> 10000 nM	inactive	inactive	inactive	inactive	inactive	inactive		inactive	inactive	Active	Active	25 nM	65 nM	Non-toxic	Active	Active
